Screening results (PubChem)
Hits are enriched below; roughly 9.6% of the tested compounds scored in any of these assays.
PMI act satM6P: activators of human phosphomannose isomerase at near-saturating mannose 6-phosphate. AID 1216. P34949. coupled PMI enzyme assay, resazurin fluorescence, 20 min; active compounds read high; 1 = untreated enzyme, 0 = substrate-free blank. 190,000 tested, 0.34% active. activation factor at 20 µM;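 active = activation factor of 2 or more at 20 µM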
Target sequence (P34949 whole entry, looked up): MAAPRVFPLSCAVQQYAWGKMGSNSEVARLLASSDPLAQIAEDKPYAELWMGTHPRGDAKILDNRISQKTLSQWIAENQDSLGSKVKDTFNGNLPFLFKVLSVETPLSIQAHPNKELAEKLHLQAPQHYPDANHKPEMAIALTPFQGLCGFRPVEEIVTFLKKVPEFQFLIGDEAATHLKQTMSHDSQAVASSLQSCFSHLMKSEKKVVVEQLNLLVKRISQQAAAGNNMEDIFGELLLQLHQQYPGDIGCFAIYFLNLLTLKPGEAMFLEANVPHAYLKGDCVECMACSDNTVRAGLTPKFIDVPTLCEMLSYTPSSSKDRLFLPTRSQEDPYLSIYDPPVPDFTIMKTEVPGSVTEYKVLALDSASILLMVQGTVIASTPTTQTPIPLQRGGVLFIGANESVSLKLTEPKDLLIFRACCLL
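Material: human phosphomannose isomerase with PGI, G6PDH, diaphorase coupling enzymes. Quantity: 15 ng/mL PMI. Medium: HEPES pH 7.4 buffer with MgCl2 and Tween-20. Reagent: Near-saturating mannose-6-phosphate, 1.0 mM. Compound: 20 µM single dose. Times: enzyme reaction with compound 20 min at room temperature. Detection: resorufin fluorescence at Ex 544/Em 590 nm.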
bCat KO growth: beta-catenin-lacking colon tumor cell growth suppression. HCT116 beta-catenin knockout viability, CellTiter-Glo, 60 h; active compounds read low. AID 818. 140,000 tested, 1.5% active. viability, % at 10 µM;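 active = viability at or under a set limit, the compound median less 4 SD, cut at about 6% in these data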
PTEN del growth: growth suppressors of cells with PTEN tumor suppressor deletion; AID 827; viability, % at 10 µM; HCT116 PTEN-null viability, CellTiter-Glo, 60 h; active compounds read low; 140,000 tested, 1.2% active;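 active = viability at or below a set limit, 4 SD under the median of all tested compounds, cut at about 3.7% in these data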;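 note: PTEN knockout HCT116 line with beta catenin targeted HCT116 as companion control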
PMI activator: increases human mannose-6-phosphate isomerase activity; purified human PMI, coupled resazurin fluorescence, 20 min; active compounds read high; 1 = vehicle control, 0 substrate-free wells; activation factor at 20 µM; 190,000 tested, 0.005% active;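 active = activation factor of 2 or more at 20 µM, relative to plate controls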
Lmaj promast: reduces viability of Leishmania major promastigotes. resazurin fluorescence viability. 200,000 tested, 9% active. inhibition, % at 10 µM; in the data active = inhibition above about 50%;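 note: promastigotes grown with compound for 44 hours at 28 °C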
Large screens that a line does not name were inactive.

COc1ccc(-c2[nH]ncc2CNCCc2ncccc2C)cc1F	none (no result: PMI act satM6P, bCat KO growth, PTEN del growth, PMI activator)
c1ccc(-n2nnnc2Sc2ncnc3sc4c(c23)CCCC4)cc1	bCat KO growth 4.5
O=C(N/N=C\c1ccccn1)c1ccccc1O	Lmaj promast 69 (no result: bCat KO growth, PTEN del growth)
O=C(NC(=S)Nc1ccc(Cc2ccncc2)cc1)c1ccc(F)cc1	none (no result: bCat KO growth, PTEN del growth)
COc1ccc(/C=N/NC(=O)c2nonc2C)cc1	none
Cc1nn(C2CCS(=O)(=O)C2)c(Cl)c1/C=C/C(=O)OCC(=O)c1c[nH]c2ccccc12 (stereo not drawn)	Lmaj promast 59.8
COc1ccc(CCNC(=O)COC(=O)/C=C/c2ccc(OC)c(OC)c2)cc1	none
O=C(O)COc1ccc(C(=O)c2ccccc2)cc1	none (no result: bCat KO growth, PTEN del growth)
COc1ccccc1NCC(=O)N/N=C(\C)c1cccs1	none (no result: bCat KO growth, PTEN del growth)
Cc1c(Br)c([N+](=O)[O-])nn1CC(=O)c1ccccc1	none (no result: bCat KO growth, PTEN del growth)
CCOC(=O)C1CCCN(C(=O)c2cnn3c(C(F)F)cc(-c4ccc(C)cc4)nc23)C1 (stereo not drawn)	Lmaj promast 98
CCCOc1ccc(C(=O)CCN2CCN(C(=O)OCC)CC2)cc1	Lmaj promast 96 (no result: bCat KO growth, PTEN del growth)
CC(=O)c1coc2ccc(OCCN3CCCCC3)cc12	Lmaj promast 91
Cc1nc2ccc(NC(=O)C3CCN(S(=O)(=O)c4cccs4)CC3)cc2s1	Lmaj promast 65
COc1ccc(NC(=O)CSc2nc(N)c3cc4c(nc3n2)CCCC4)c(OC)c1	none
CCOC(=O)c1c(NC(=O)c2ccco2)sc2c1CCCC2	none
C=C(C(=O)c1ccccc1)C(c1ccccc1)C(C)C(=O)c1ccccc1 (stereo not drawn)	Lmaj promast 89
CCc1ccccc1NC(=O)N1CCC(NC(=O)C(Cc2ccccc2)NC(C)=O)CC1 (stereo not drawn)	none (no result: bCat KO growth, PTEN del growth)
S=C(NCCN1CCOCC1)Nc1cccc2ccccc12	Lmaj promast 66.6
COc1cccc(C(=O)Nc2nc(-c3ccc(S(=O)(=O)N4CCOCC4)cc3)cs2)c1	Lmaj promast 91.7
C=CCNCCCOc1ccc(Cl)cc1C(C)(C)C	Lmaj promast 99.6 (no result: bCat KO growth, PTEN del growth)
CC1(C)C/C(=N\NC(=S)Nc2ccccc2F)c2cc(O)ccc2O1	Lmaj promast 80 (no result: bCat KO growth, PTEN del growth)
COC(=O)c1cccc(NC(=O)CCSc2ccc(Cl)cc2)c1C	none
CCCC1Nc2ccc(C(=O)O)cc2C2C=CCC12 (stereo not drawn)	PMI act satM6P 2
CN1C(=O)/C(=C/C=C2\SCCN2C)SC1=S	none
CCOC(=O)C1(Cc2cccc(OC)c2)CCN(Cc2cccc(O)c2)CC1	none (no result: bCat KO growth, PTEN del growth)
O=C(Cc1ccccc1F)Nc1nc(-c2cccs2)cs1	none
CCN(CC)c1ccc2c(c1)oc(=O)c1c(Cl)cc(=O)oc12	bCat KO growth 3.0, PTEN del growth 2.0
O=C(Nc1ccc(F)cc1)N1CCc2ccccc2C1	none (no result: bCat KO growth, PTEN del growth)
CC(C)N1CCC2(CC1)N=C(c1ccc3c(c1)OCO3)CC(c1cc(Cl)ccc1O)N2 (stereo not drawn)	bCat KO growth 2.5, PTEN del growth 2.9, Lmaj promast 100
CCOc1ccccc1CN(CCc1ccc2c(c1)OCO2)Cc1ccccn1	Lmaj promast 82
CCOC(=O)C1(Cc2cccc(F)c2)CCN(Cc2cnn(CC)c2C)CC1	Lmaj promast 69 (no result: PMI act satM6P, bCat KO growth, PTEN del growth, PMI activator)
O=C(NCc1ccccn1)c1cc(-c2ccccc2Cl)nc2ccccc12	Lmaj promast 87
Cc1nc2ccccc2c(=O)n1/N=C/c1c(O)ccc2oc3c(c12)CCCC3	bCat KO growth 4.9, PTEN del growth 3.0
CCOc1cc2nc(-c3ccc(OC)c(OC)c3)nc(NCCCN3CCOCC3)c2cc1OC	Lmaj promast 54
Cc1ccc(-c2csc(NC(=O)c3cccc(S(=O)(=O)N4CCN(C)CC4)c3)n2)cc1	none
FC(F)(F)c1ccc(Cl)c(NC(=S)NC2CC2)c1	none
CNc1ccc(C(O)(C(F)(F)F)C(F)(F)F)cc1C(O)(C(F)(F)F)C(F)(F)F	Lmaj promast 98.3
CCCc1cc(C(N)=O)c(NC(C)=O)s1	none
O=c1c2ccccc2sn1-c1ccc(S(=O)(=O)N2CCCCC2)cc1	none (no result: PMI act satM6P, bCat KO growth, PTEN del growth, PMI activator)
O=C(O)CSCC(=O)NCc1ccccc1	none
Cc1ccc(-c2n[nH]c(=S)n2/N=C/c2ccncc2)cc1	none (no result: bCat KO growth, PTEN del growth)
COc1ccc(-c2cc(-c3ccc(O)cc3)nc(N)c2C#N)cc1OC	Lmaj promast 65 (no result: PMI act satM6P, bCat KO growth, PTEN del growth, PMI activator)
C=C(C)C1CC=C(C)/C(=N/NC(=O)c2cccc([N+](=O)[O-])c2)C1 (stereo not drawn)	Lmaj promast 100.2
N#C/C(=C\c1ccc(Cl)cc1)c1nc2ccccc2o1	none
COc1ccc(/C=C(/NC(=O)c2ccccc2)C(=O)NC2CCS(=O)(=O)C2)cc1 (stereo not drawn)	none
CC(C)OP(=O)(OC(C)C)C(Nc1ccccc1)c1ccccc1C(F)(F)F (stereo not drawn)	Lmaj promast 94
Cc1sc(NC(=O)c2cc(-c3ccccc3)nc3ccccc23)c(C(N)=O)c1C	none
CNC(=S)NC1CC2CCCC(C1)N2Cc1ccc(C)cc1 (stereo not drawn)	Lmaj promast 90.6 (no result: bCat KO growth, PTEN del growth)
O=C(c1ccccc1)c1ccc(OCCCN2CCCC2)cc1	Lmaj promast 99.0
O=C(CNC(=S)NC(=O)c1ccc(Cl)cc1)c1ccccc1	Lmaj promast 88
COc1cc2c(cc1NCc1ccc3c(c1)OCO3)oc1ccccc12	none
Cc1ccc(NS(=O)(=O)c2ccc3c(c2)c(=O)n(C)c(=O)n3C)cc1F	Lmaj promast 68
COc1ccc(CN2CCCC(C(=O)c3cccc(C(F)(F)F)c3)C2)cc1O (stereo not drawn)	Lmaj promast 84 (no result: bCat KO growth, PTEN del growth)
COc1ccccc1N(CC(=O)NC1CCCC1)C(=O)c1oc(C(C)(C)C)cc1C	Lmaj promast 61.5 (no result: bCat KO growth, PTEN del growth)
O=C(NCCCN1CCOCC1)c1ccccc1	none
Cc1cccc(N2C(=N)SCC2=O)c1C	Lmaj promast 54.0
CC1CCCN(CCC(=O)Nc2ccc3c(c2)CCC3)C1 (stereo not drawn)	Lmaj promast 61
O=C(Nc1cc(C(F)(F)F)cc(C(F)(F)F)c1)c1ccc(Cn2cc(C(F)(F)F)ccc2=O)cc1	none
CCOC(=O)c1sc(NC(=O)C2C3C=CC(C3)C2C(=O)O)nc1C (stereo not drawn)	none
O=C(CN1CCCCCC1)Nc1ccc(Oc2ccccc2)cc1	Lmaj promast 62 (no result: bCat KO growth, PTEN del growth)
CCc1cccc(CC)c1NC(=S)NCC(c1cccnc1)N1CCOCC1 (stereo not drawn)	none
COc1ccc(-c2nc3ccccc3n2OCC(=O)O)cc1	none (no result: bCat KO growth, PTEN del growth)
COc1ccc(-n2ncc3c(SCC(=O)N4CCN(c5ccccc5OC)CC4)ncnc32)cc1	none
O=S(=O)(NCCSc1nnnn1-c1ccccc1)c1cccs1	none
CSc1ncc(CN2CCCC(C(=O)c3ccc(C(C)(C)C)cc3)C2)cn1 (stereo not drawn)	Lmaj promast 88 (no result: PMI act satM6P, bCat KO growth, PTEN del growth, PMI activator)
O=C(NC1(C(F)(F)F)C(=O)Nc2c1c(=O)[nH]c(=O)n2-c1ccccc1)c1ccncc1 (stereo not drawn)	none (no result: PMI act satM6P, bCat KO growth, PTEN del growth, PMI activator)
COC(=O)C1C(=O)NC(SC)=C(C#N)C1c1ccccc1F (stereo not drawn)	Lmaj promast 82
CC(C)(C)NC(=O)C(OC(=O)c1cccs1)c1ccc(C#N)cc1 (stereo not drawn)	none (no result: bCat KO growth, PTEN del growth)
COc1ccc(OC)c(NC(=O)COC(=O)/C=C/c2c(C)nn(C3CCS(=O)(=O)C3)c2Cl)c1 (stereo not drawn)	none
Cc1cccc(NC(=S)N/N=C2\CC(C)(C)Oc3ccc(O)cc32)c1	bCat KO growth 3.9, PTEN del growth 3.8
